For one data set, the system named is A-431. Put plainly: Antiproliferative activity against human A431 cells after 72 hrs by MTT assay. In kind it is functional, cell-based. The conditions noted are these: A-431, 72 h. (Tetrazolium assays rely on reduction of a dye to a coloured formazan, in cell work by metabolically active cells.)
The subject of a further data set is NIH3T3. Put plainly: Antiproliferative activity against mouse NIH/3T3 cells after 72 hrs by MTT assay. In kind it is cell-based. The conditions noted are these: NIH3T3, 72 h.
Data set [1] in a line: Antiproliferative activity against mouse BNL 1ME A.7R.1 cells after 72 hrs by MTT assay. In kind it is functional, cell-based.
Data set [2] deals with Tyrosine-protein kinase ABL1 (Homo sapiens, UniProt P00519). Put plainly: Inhibition of Abl (unknown origin).
Sequence of Tyrosine-protein kinase ABL1 (P00519 whole entry): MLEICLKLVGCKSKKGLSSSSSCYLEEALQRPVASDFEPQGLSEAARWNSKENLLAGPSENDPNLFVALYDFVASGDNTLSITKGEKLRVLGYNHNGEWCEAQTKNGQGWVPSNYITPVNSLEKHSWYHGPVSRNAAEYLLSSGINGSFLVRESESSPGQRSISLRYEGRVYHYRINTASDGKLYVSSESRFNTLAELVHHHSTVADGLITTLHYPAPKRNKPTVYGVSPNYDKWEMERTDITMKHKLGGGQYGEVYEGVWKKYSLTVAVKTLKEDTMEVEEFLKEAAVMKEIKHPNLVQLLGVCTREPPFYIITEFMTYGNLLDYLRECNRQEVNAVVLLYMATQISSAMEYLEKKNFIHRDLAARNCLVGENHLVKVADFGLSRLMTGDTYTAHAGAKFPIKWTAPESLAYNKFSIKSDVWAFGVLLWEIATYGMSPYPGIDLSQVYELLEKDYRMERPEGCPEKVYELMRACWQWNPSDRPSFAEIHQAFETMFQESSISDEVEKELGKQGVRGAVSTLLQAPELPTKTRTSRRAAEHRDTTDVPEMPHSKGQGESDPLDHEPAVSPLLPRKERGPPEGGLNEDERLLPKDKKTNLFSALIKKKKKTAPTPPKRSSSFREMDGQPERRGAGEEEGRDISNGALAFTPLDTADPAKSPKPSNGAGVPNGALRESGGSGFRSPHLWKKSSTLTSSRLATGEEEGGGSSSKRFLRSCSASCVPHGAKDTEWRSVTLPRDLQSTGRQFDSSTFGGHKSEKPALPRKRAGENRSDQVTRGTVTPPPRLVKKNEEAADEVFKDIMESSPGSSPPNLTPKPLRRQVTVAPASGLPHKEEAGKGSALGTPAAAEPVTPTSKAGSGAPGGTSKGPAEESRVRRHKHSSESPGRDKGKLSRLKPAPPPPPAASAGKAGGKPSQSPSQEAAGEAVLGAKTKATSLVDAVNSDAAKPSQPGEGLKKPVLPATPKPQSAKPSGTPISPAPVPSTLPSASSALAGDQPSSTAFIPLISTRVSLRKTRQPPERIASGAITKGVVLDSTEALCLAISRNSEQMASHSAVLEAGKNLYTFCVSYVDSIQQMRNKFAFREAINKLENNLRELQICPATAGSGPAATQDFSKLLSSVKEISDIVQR
The test system of data set [3] is HUVEC. Put plainly: Antiangiogenic activity in HUVEC assessed as effect on number of cell meshwork at 0.1 uM after 18 hrs. The conditions noted are these: Homo sapiens.
The test system of data set [4] is HUVEC. Kind of data set: Antiangiogenic activity in HUVEC assessed as reduction in cell migration at 1 uM after 4 hrs by matrigel assay. The conditions noted are these: Homo sapiens, in the assay text read “by modified Boyden chamber assay” for “by matrigel assay”. In kind it is functional, cell-based. Summed up:
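Modified Boyden chamber. HUVECs (3×10^4 cell/cm²) were placed on 5.0 µm pore inserts in basal medium with 1% FCS, ±1 µM compound; the lower chamber held growth-factor medium. After 4 h, cells were fixed, the upper side was swabbed, and membranes were DAPI-stained. Nuclei were counted in five fields per insert. Five repeats; results are the percent change from growth-factor-only controls.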

Data set [5] concerns HUVEC. Kind of data set: Antiproliferative activity against HUVEC assessed as reduction in cell viability at 10 uM after 24 hrs by MTT assay. In kind it is cell-based. The conditions noted are these: human. In outline:
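Primary HUVECs (passage ≤5) were seeded at 1×10^4 cell/cm² and grown for 24 h. They were exposed to compound at 10 μM for 24 h (20 h, then MTT 0.50 mg/ml for 4 h). Absorbance was read at 570 nm. Results are the percent change from untreated cultures; mean ± SD of ≥3 experiments.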

The subject of data set [6] is HUVEC. Kind of data set: Antiangiogenic activity in HUVEC assessed as disruption of tube-like structures at 0.1 uM after 18 hrs by phase contrast microscopy. The conditions noted are these: Homo sapiens.
The test system of data set [7] is HUVEC. Put plainly: Antiproliferative activity against HUVEC after 72 hrs by MTT assay. The conditions noted are these: Homo sapiens. In kind it is cell-based.
The target in data set [8] is Fibroblast growth factor receptor 1 (Homo sapiens, UniProt P11362). Kind of data set: Inhibition of FGFR1 (unknown origin). In outline: (§1)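 Recombinant FGFR-1 or VEGFR-2 (final 200 ng/mL) in MOPS pH 7.2 buffer with MgCl2, EGTA, EDTA, DTT and BSA. Compound range was 1–0.01 µM. Reactions used myelin basic protein (0.2 mg/ml), 0.05 mM ATP and 0.25 μCi [γ-32P]ATP, 30 °C for 20 min.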
Sequence of Fibroblast growth factor receptor 1 (P11362 whole entry): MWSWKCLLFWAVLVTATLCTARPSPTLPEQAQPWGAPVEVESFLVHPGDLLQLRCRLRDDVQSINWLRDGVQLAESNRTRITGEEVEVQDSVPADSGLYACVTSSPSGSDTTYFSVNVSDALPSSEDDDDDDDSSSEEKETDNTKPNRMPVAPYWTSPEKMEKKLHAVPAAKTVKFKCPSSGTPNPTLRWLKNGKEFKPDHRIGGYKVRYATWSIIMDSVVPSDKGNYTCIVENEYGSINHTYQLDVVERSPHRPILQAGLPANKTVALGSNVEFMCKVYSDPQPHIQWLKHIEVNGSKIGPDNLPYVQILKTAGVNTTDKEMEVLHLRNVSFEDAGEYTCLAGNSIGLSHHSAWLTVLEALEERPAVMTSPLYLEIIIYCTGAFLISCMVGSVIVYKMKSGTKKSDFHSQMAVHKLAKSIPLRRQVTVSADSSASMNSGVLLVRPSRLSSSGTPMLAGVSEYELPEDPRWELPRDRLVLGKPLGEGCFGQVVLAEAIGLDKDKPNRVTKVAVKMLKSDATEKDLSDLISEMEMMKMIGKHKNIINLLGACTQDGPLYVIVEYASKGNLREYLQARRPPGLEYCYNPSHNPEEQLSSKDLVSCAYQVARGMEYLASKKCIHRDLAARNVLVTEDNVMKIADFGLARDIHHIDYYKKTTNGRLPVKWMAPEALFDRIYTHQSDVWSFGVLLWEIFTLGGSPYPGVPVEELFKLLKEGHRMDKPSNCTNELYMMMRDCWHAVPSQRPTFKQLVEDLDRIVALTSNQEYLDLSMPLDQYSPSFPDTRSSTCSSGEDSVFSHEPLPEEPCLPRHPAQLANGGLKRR

The test system of data set [9] is HUVEC. Put plainly: Induction of apoptosis in HUVEC assessed as mono-/oligo-nucleosome formation at 10 uM after 24 hrs by ELISA. In kind it is functional, cell-based. The conditions noted are these: Homo sapiens. A general note: An ELISA detects its analyte on a solid surface through an enzyme-linked reagent.
The target of data set [10] is Proto-oncogene tyrosine-protein kinase Src (Homo sapiens, UniProt P12931). Put plainly: Inhibition of Src (unknown origin).
Sequence of Proto-oncogene tyrosine-protein kinase Src (P12931 2-536 limits assumed): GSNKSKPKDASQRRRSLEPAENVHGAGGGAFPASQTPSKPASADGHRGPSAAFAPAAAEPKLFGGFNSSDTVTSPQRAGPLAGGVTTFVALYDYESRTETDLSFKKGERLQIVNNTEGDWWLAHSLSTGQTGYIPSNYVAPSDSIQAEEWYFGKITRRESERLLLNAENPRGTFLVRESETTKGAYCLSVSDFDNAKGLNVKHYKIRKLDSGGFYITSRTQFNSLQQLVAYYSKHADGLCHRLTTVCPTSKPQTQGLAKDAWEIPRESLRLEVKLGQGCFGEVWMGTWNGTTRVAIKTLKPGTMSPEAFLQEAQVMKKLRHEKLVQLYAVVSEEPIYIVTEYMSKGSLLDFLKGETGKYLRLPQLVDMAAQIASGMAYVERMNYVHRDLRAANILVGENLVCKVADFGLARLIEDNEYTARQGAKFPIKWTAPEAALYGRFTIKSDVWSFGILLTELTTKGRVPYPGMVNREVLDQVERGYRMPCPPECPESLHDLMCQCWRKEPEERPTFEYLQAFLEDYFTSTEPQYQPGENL
The subject of data set [11] is Mus musculus. Put plainly: Antitumor activity against mouse BNL 1ME A.7R.1 cells allografted in Balb/c mouse assessed as tumor growth inhibition at 50 mg/kg, ip daily measured after 7 days. On the set-up: dose 50 mg/kg. In kind it is functional, organism-based. In outline:
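Male Balb/c mice, 10 weeks old, received 10⁷ BNL 1ME A.7R.1 cells in PBS subcutaneously in the dorsal region. From day 7, mice were dosed daily ip with 50 mg/kg in 0.9% NaCl with 5% PEG 400 and 0.5% Tween 80, or vehicle. Tumors were measured daily for 7 days by caliper (V = AB²/2). Mean ± SEM, five animals per group.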

Data set [12] deals with Mus musculus. Put plainly: Inhibition of FGF2-induced neovascularization in C57/BL6 mouse assessed as reduction in hemoglobin concentration in matrigel plug at 1 uM, sc measured after 7 days. In kind it is functional, organism-based. Summed up:
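Three-month-old C57/BL6 mice under isoflurane received 0.5 mL Matrigel GFR subcutaneously into the flank. The gel contained heparin (12 U.I.), ±FGF-2 200 ng/plug and 1 µM compound. After 7 days, plugs were removed and steeped overnight at 4 °C in 0.1% Brij-35/PBS. Hemoglobin was measured with Drabkin's reagent at 540 nm.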

In another data set the test system is HT-29. Kind of data set: Antiproliferative activity against human HT-29 cells after 72 hrs by MTT assay. In kind it is functional, cell-based. The conditions noted are these: HT-29, 72 h.
Data set [13] concerns the target T1, Platelet-derived growth factor receptor beta (Homo sapiens, UniProt P09619). Put plainly: Inhibition of PDGFRbeta (unknown origin).
The next data set deals with HeLa. Kind of data set: Antiproliferative activity against human HeLa cells after 72 hrs by MTT assay. In kind it is functional, cell-based.
Data set [14] concerns HUVEC. Put plainly: Antiangiogenic activity in HUVEC assessed as decrease in dimensional parameters at 0.1 uM after 18 hrs. The conditions noted are these: Homo sapiens.
A short description of data set [15]: Antiproliferative activity against human MCF7/beta cells after 72 hrs by MTT assay. In kind it is functional, cell-based. The conditions noted are these: MCF7, 72 h.
Data set [16] deals with Vascular endothelial growth factor receptor 2 (Homo sapiens) (UniProt P35968). Kind of data set: Inhibition of VEGFR2 (unknown origin) at 1 uM. In outline: as §1
Sequence of Vascular endothelial growth factor receptor 2 (Homo sapiens) (P35968 whole entry): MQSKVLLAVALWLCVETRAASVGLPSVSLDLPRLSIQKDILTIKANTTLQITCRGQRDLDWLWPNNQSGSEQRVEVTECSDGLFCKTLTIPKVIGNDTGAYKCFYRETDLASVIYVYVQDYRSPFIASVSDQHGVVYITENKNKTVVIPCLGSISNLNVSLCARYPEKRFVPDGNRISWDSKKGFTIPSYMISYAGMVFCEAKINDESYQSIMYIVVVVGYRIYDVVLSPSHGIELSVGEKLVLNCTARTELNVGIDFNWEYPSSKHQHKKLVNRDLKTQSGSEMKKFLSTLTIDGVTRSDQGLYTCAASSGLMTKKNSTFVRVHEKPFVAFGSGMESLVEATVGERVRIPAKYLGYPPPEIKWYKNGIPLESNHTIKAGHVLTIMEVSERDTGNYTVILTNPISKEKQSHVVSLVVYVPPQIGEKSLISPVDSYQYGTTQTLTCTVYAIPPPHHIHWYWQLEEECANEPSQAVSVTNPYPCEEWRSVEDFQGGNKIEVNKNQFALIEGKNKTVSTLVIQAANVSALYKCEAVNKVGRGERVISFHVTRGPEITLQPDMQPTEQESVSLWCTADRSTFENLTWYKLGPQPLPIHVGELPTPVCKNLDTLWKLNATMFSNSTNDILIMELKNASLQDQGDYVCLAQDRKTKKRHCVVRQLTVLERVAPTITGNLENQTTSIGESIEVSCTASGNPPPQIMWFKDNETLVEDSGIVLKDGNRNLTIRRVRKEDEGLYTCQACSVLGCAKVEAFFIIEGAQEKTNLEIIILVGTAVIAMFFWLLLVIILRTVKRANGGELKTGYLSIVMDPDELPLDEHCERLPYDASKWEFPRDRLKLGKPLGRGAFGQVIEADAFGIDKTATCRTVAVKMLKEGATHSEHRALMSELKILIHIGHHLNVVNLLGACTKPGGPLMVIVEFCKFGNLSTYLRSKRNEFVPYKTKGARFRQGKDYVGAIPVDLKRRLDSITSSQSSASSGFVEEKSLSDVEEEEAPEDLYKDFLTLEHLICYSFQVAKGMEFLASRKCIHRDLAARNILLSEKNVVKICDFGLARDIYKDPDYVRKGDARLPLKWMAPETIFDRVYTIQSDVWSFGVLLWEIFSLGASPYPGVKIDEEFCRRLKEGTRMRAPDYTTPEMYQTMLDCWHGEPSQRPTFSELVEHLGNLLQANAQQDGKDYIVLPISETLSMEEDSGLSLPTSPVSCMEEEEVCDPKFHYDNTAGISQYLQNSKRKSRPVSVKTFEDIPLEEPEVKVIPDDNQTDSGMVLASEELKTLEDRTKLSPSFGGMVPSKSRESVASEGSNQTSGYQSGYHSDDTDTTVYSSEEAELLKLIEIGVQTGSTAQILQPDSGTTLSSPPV
The target of data set [17] is T1, Platelet-derived growth factor receptor beta. Kind of data set: Inhibition of PDGFRbeta (unknown origin) at 1 uM.
The nature of data set [18]: Toxicity in mouse BNL 1ME A.7R.1 cells allografted Balb/c mouse model assessed as body weight loss at 50 mg/kg, ip daily measured after 3 days. On the set-up: dose 50 mg/kg, route intraperitoneal. In kind it is organism-based. The conditions noted are these: in vivo, 72 h.
In data set [19] the target is Epidermal growth factor receptor (Homo sapiens, UniProt P00533). Kind of data set: Inhibition of EGFR (unknown origin).

Each structure is given as a SMILES string. Activity calls are given as the source filed them. No cut-off for these calls is given here.

T1 sequence (P09619 whole entry): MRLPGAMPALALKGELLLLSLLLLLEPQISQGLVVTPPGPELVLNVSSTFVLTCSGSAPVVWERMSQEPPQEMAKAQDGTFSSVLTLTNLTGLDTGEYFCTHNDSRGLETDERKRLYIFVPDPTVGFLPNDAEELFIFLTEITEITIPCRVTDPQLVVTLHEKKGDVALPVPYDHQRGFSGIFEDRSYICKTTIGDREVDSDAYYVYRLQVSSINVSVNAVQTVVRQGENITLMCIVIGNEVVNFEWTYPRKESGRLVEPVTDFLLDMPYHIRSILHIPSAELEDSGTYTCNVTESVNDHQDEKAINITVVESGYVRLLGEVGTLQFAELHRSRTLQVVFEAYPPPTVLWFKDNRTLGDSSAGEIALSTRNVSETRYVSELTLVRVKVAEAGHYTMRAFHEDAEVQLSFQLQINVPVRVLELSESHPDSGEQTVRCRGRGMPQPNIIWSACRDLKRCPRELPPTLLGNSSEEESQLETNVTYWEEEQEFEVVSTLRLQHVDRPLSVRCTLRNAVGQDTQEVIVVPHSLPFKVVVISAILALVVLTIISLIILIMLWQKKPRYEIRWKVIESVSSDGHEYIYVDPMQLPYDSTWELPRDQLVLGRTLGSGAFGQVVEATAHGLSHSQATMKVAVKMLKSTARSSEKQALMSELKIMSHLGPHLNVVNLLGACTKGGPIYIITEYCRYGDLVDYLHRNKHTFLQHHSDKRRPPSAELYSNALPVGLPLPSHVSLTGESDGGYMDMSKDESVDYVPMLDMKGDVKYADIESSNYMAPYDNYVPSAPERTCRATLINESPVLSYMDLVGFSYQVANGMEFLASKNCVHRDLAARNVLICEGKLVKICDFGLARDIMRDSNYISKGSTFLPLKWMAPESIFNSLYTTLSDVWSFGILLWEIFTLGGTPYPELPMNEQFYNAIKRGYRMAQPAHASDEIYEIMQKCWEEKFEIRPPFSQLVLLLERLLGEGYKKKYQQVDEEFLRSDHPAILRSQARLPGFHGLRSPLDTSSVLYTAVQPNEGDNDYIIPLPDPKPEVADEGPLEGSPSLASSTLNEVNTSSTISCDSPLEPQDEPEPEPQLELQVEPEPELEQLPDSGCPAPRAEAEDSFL

The term IC50 denotes the concentration needed to halve the response being measured. In the case of `FC(F)(F)c1cccc(Nc2ncnc3c2ccc2ccccc23)c1`, the IC50 in the data set on A-431 and with NIH3T3 was over 10000 nM each time.
With `C=CCOc1cc2ncnc(Nc3cccc(C(F)(F)F)c3)c2cc1OC`, the IC50 is 5950 nM in the data set on A-431 and over 10000 nM in the data set with NIH3T3.
As for `Cc1cccc(Nc2ncnc3cc4c(cc23)OCCO4)n1`, the IC50 with A-431 and with NIH3T3 was over 10000 nM in each case.
For `Cc1ccnc(Nc2ncnc3cc4c(cc23)OCO4)c1`, the 50% inhibitory concentration (IC50) in the data set on A-431 and in the data set on NIH3T3 was over 10000 nM each time.
On to `Cc1cccc(Nc2ncnc3cc4c(cc23)n(C)c(=O)n4C)c1`, for which the IC50 in the data set on A-431 and in the data set with NIH3T3 was over 10000 nM each time.
Regarding `Cc1cccc(Nc2ncnc3cc4c(cc23)OCO4)n1`, the IC50 in the data set with A-431 and in the data set on NIH3T3 was over 10000 nM throughout.
As for `Cc1cccc(Nc2ncnc3c2ccc2ccccc23)c1`, the IC50 in the data set on A-431 and in the data set on NIH3T3 was over 10000 nM in each case.
In general, inhibition refers to the share of the control response that was lost under treatment. On to `Cl.c1ccc(-c2cccc(Nc3ncnc4cc5c(cc34)OCO5)c2)cc1`, for which the IC50 was found to be 2800 nM in [1]; 51 nM in data set [2]; 750 nM with HUVEC [7]; 63 nM in [8]; 32 nM in data set [10]; 950 nM with HT-29. Also, the half-maximal inhibitory concentration (IC50) with NIH3T3 came out at 600 nM; in data set [13], 243 nM. Moreover, in the data set with HUVEC [3], the result was Active. For the same compound, the inhibition entry in the data set with HUVEC [4] and in the data set with Mus musculus [12] was “Active” throughout. The Activity entry with HUVEC [5] is listed as “Non-toxic”. Moreover, the result with HUVEC [6] and with HUVEC [9] was inactive. Besides, the TGI result in the data set with Mus musculus [11] is “Active”.
For `Brc1cccc(Nc2ncnc3c2ccc2ccccc23)c1`, the IC50 with A-431 and in the data set on NIH3T3 was over 10000 nM in each case.
`C=CCOc1cc2ncnc(Nc3cccc(C)c3)c2cc1OC`: the IC50 in the data set with A-431 was 8450 nM; with NIH3T3 it was 6600 nM.
In the case of `Cl.c1ccc(-c2cccc(Nc3ncnc4cc5c(cc34)OCCO5)c2)cc1`, the IC50 in the data set on HeLa came out at 620 nM; in [1] it was 2700 nM; in [2], 24 nM; in [15], 740 nM; in the data set with HUVEC [7], 80 nM; in data set [8], 178 nM. In addition, the half-inhibitory concentration (IC50) in [10] amounted to 642 nM; in the data set with HT-29, 680 nM; with NIH3T3 it was 600 nM; in data set [13], 100 nM. The outcome in the data set on HUVEC [14], in the data set on HUVEC [3], with HUVEC [6] and in the data set on HUVEC [9] was Active. The inhibition entry in the data set with HUVEC [4] and in the data set with Mus musculus [12] was “Active” in each case. Besides, in the data set with HUVEC [5], the Activity result is “Toxic”. Moreover, the inhibition in [16] was 50%. Moreover, in the data set on Mus musculus [11], the TGI entry is “inactive”.
Consider `CS(=O)(=O)Nc1cccc(Nc2ncnc3cc4c(cc23)OCO4)c1`, for which the IC50 with A-431 and in the data set on NIH3T3 was over 10000 nM each time.
In the case of `Cc1ccnc(Nc2ncnc3cc4c(cc23)OCCO4)c1`, the IC50 was found to be 5170 nM in the data set on A-431 and 6600 nM in the data set with NIH3T3.
As to `COc1cc2ncnc(Nc3cccc(Br)c3)c2cc1OC`, the IC50 is over 10000 nM with HeLa; 9500 nM in data set [1]; 8210 nM in data set [15]; 4060 nM in the data set on HUVEC [7]; over 10000 nM in the data set on HT-29; over 10000 nM with NIH3T3. Further, the result in the data set with HUVEC [3] was Active. Also, the inhibition entry with HUVEC [4] was “Active”. The outcome in the data set with HUVEC [6] was inactive. Also, the inhibition entry in the data set with Mus musculus [12] is “inactive”.
`C=CCOc1cc2ncnc(Nc3cccc(Br)c3)c2cc1OC`: the IC50 is 4490 nM with A-431 and over 10000 nM with NIH3T3.
As for `Cl.c1ccc(-c2cccc(Nc3ncnc4cc5c(cc34)OCCCO5)c2)cc1`, the 50% inhibitory concentration (IC50) was determined as 5490 nM in the data set with HeLa; 3000 nM in [1]; 56 nM in data set [2]; 700 nM in [15]; 910 nM in the data set with HUVEC [7]; 63 nM in data set [8]. The concentration for half-maximal inhibition (IC50) with A-431 stood at 660 nM; in data set [10], 645 nM; with HT-29, 710 nM; in the data set on NIH3T3 it was 920 nM; in data set [19], 27 nM. Besides, the outcome in the data set on HUVEC [3] and in the data set on HUVEC [9] was Active. In addition, the inhibition entry with HUVEC [4] and in the data set with Mus musculus [12] was “Active” each time. Also, the Activity result (with HUVEC [5]; in data set [18]) was “Toxic” in each case. The outcome with HUVEC [6] was inactive. Further, the inhibition in data set [17] was determined as 40%; in [16], 30%.
With `Cn1c(=O)n(C)c2cc3c(Nc4cccc(Br)c4)ncnc3cc21`, the IC50 in the data set on A-431 and in the data set on NIH3T3 was over 10000 nM each time.
Turning to `CS(=O)(=O)Nc1cccc(Nc2ncnc3cc4c(cc23)OCCO4)c1`, the IC50 in the data set with A-431 and with NIH3T3 was over 10000 nM each time.
With `Cn1c(=O)n(C)c2cc3c(Nc4cccc(C(F)(F)F)c4)ncnc3cc21`, the IC50 with A-431 and in the data set with NIH3T3 was over 10000 nM in each case.

For the origin of these results see ChEMBL document CHEMBL2417485, “Quinazoline-based multi-tyrosine kinase inhibitors: synthesis, modeling, antitumor and antiangiogenic properties” (Eur J Med Chem, 2013).
